According to ChEMBL document CHEMBL5303300, “EUbOPEN Chemogenomics Library - Multiplex” (2023):
Values joined by “and” are separate entries in the source; they are usually repeats but may differ in a detail not shown here. Equal entries are not always repeated.

System: Fibroblast
Assay: Multiplex assay against human fibroblast
Assay type: toxicity, cell-based
Conditions: number of replicates 2
In short: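 Per cents of healthy-nucleus cells form the tubulin, mitochondrial-mass and membrane-permeability phenotype values. Live cells were stained at seeding with Hoechst33342, BioTracker Green Microtubule Cytoskeleton Dye, MitoTracker Red and Annexin V Alexa Fluor 680. After compound addition they were imaged on a CQ1 microscope at 37°C and 5% CO2, and CellPathfinder machine-learning gating split them into Hoechst high-intensity objects or normal cells, normal cells into healthy, pyknosed or fragmented nuclei, and pyknosed cells into mitotic or apoptotic.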

[1] = 12 h, 1 µM, compound concentration 1 uM
[2] = 12 h, 10 µM, compound concentration 10 uM
[3] = 24 h, 1 µM, compound concentration 1 uM
[4] = 24 h, 10 µM, compound concentration 10 uM
[5] = 48 h, 1 µM, compound concentration 1 uM
[6] = 48 h, 10 µM, compound concentration 10 uM

Which “Population Apoptotic (%)” value [1] does the source give for `COc1cccc(Cn2cc(C(=O)Nc3ccc(C)c(S(=O)(=O)N4CCOCC4)c3)c(-c3ccc(C)cc3)n2)c1` here?
The value was 48% and 37%.

And the “Population Fragmented Nuclei (%)” value [1]?
Its value is 7% and 6%.

What about the “Population Healthy Nuclei (%)” value [1] of the same compound?
The value was 65% and 67%.

What about the “Population Hoechst High Intensity Objects (%)” value [1] of the same compound?
Its value is 0% and 1%.

What about the “Population Membrane Permeable-Phenotype (%)” value [1] of the same compound?
Its value is 13% and 10%.

What about the “Population Mitochondria Different-Phenotype (%)” value [1] of the same compound?
The value was 2% and 3%.

And the “Population Mitotic Cells (%)” value [1]?
Its value is 51% and 62%.

What about the “Population Normal (%)” value [1] of the same compound?
Its value is 100% and 98%.

And the “Population Pyknosed Nuclei (%)” value [1]?
The value was 26% and 27%.

What about the “Population Tubulin-Different-Phenotype (%)” value [1] of the same compound?
The value was 44% and 39%.

What about the “Total Cell Count” value [1] of the same compound?
The value was 152 and 203.

What about the “Population Apoptotic (%)” value [2] of the same compound?
Its value is 39% and 45%.

And the “Population Fragmented Nuclei (%)” value [2]?
The value was 6% and 7%.

And the “Population Healthy Nuclei (%)” value [2]?
The value was 63% and 53%.

What about the “Population Hoechst High Intensity Objects (%)” value [2] of the same compound?
The value was 0% and 1%.

What about the “Population Membrane Permeable-Phenotype (%)” value [2] of the same compound?
The value was 21% and 28%.

What about the “Population Mitochondria Different-Phenotype (%)” value [2] of the same compound?
The value was 2% and 1%.

And the “Population Mitotic Cells (%)” value [2]?
The value was 60% and 54%.

And the “Population Normal (%)” value [2]?
The value was 100% and 98%.

What about the “Population Pyknosed Nuclei (%)” value [2] of the same compound?
Its value is 29% and 38%.

What about the “Population Tubulin-Different-Phenotype (%)” value [2] of the same compound?
Its value is 93% and 85%.

And the “Total Cell Count” value [2]?
Its value is 191 and 229.

And the “Population Apoptotic (%)” value [3]?
Its value is 57% and 42%.

And the “Population Fragmented Nuclei (%)” value [3]?
The value was 9% and 10%.

What about the “Population Healthy Nuclei (%)” value [3] of the same compound?
The value was 64% and 59%.

And the “Population Hoechst High Intensity Objects (%)” value [3]?
Its value is 0%.

And the “Population Membrane Permeable-Phenotype (%)” value [3]?
The value was 13% and 9%.

And the “Population Mitochondria Different-Phenotype (%)” value [3]?
Its value is 1% and 3%.

What about the “Population Mitotic Cells (%)” value [3] of the same compound?
Its value is 42% and 57%.

And the “Population Normal (%)” value [3]?
Its value is 100%.

What about the “Population Pyknosed Nuclei (%)” value [3] of the same compound?
Its value is 25% and 30%.

And the “Population Tubulin-Different-Phenotype (%)” value [3]?
The value was 44% and 38%.

And the “Total Cell Count” value [3]?
The value was 162 and 205.

And the “Population Apoptotic (%)” value [4]?
The value was 66% and 67%.

What about the “Population Fragmented Nuclei (%)” value [4] of the same compound?
Its value is 9%.

What about the “Population Healthy Nuclei (%)” value [4] of the same compound?
The value was 70% and 57%.

What about the “Population Hoechst High Intensity Objects (%)” value [4] of the same compound?
The value was 0% and 1%.

And the “Population Membrane Permeable-Phenotype (%)” value [4]?
The value was 14% and 20%.

And the “Population Mitochondria Different-Phenotype (%)” value [4]?
Its value is 2% and 7%.

And the “Population Mitotic Cells (%)” value [4]?
Its value is 33% and 32%.

And the “Population Normal (%)” value [4]?
The value was 100% and 98%.

What about the “Population Pyknosed Nuclei (%)” value [4] of the same compound?
Its value is 19% and 32%.

And the “Population Tubulin-Different-Phenotype (%)” value [4]?
The value was 90% and 84%.

And the “Total Cell Count” value [4]?
Its value is 199 and 219.

And the “Population Apoptotic (%)” value [5]?
Its value is 73% and 64%.

What about the “Population Fragmented Nuclei (%)” value [5] of the same compound?
The value was 13% and 11%.

What about the “Population Healthy Nuclei (%)” value [5] of the same compound?
The value was 65% and 67%.

What about the “Population Hoechst High Intensity Objects (%)” value [5] of the same compound?
Its value is 0%.

And the “Population Membrane Permeable-Phenotype (%)” value [5]?
The value was 6% and 9%.

What about the “Population Mitochondria Different-Phenotype (%)” value [5] of the same compound?
The value was 1% and 2%.

And the “Population Mitotic Cells (%)” value [5]?
Its value is 26% and 35%.

And the “Population Normal (%)” value [5]?
Its value is 100% and 99%.

What about the “Population Pyknosed Nuclei (%)” value [5] of the same compound?
Its value is 21% and 20%.

And the “Population Tubulin-Different-Phenotype (%)” value [5]?
Its value is 34%.

And the “Total Cell Count” value [5]?
The value was 178 and 191.

What about the “Population Apoptotic (%)” value [6] of the same compound?
Its value is 75%.

What about the “Population Fragmented Nuclei (%)” value [6] of the same compound?
Its value is 15% and 17%.

And the “Population Healthy Nuclei (%)” value [6]?
The value was 69% and 58%.

And the “Population Hoechst High Intensity Objects (%)” value [6]?
Its value is 0% and 1%.

What about the “Population Membrane Permeable-Phenotype (%)” value [6] of the same compound?
The value was 25% and 23%.

What about the “Population Mitochondria Different-Phenotype (%)” value [6] of the same compound?
The value was 1% and 5%.

And the “Population Mitotic Cells (%)” value [6]?
Its value is 25%.

What about the “Population Normal (%)” value [6] of the same compound?
The value was 100% and 98%.

And the “Population Pyknosed Nuclei (%)” value [6]?
Its value is 15% and 23%.

And the “Population Tubulin-Different-Phenotype (%)” value [6]?
The value was 89% and 83%.

And the “Total Cell Count” value [6]?
Its value is 210 and 238.

For `Cn1ncc(NC(=O)c2nc(-c3c(F)cccc3F)sc2N)c1N1CC[C@@H](N)[C@H](F)CC1`, which “Population Apoptotic (%)” value [1] is on record?
Its value is 60% and 38%.

What about the “Population Fragmented Nuclei (%)” value [1] of the same compound?
The value was 18%.

And the “Population Healthy Nuclei (%)” value [1]?
Its value is 67% and 74%.

And the “Population Mitotic Cells (%)” value [1]?
Its value is 40%.

What about the “Population Normal (%)” value [1] of the same compound?
The value was 100% and 99%.

What about the “Population Tubulin-Different-Phenotype (%)” value [1] of the same compound?
Its value is 14% and 8%.

And the “Total Cell Count” value [1]?
Its value is 170 and 268.

What about the “Population Apoptotic (%)” value [2] of the same compound?
The value was 26% and 21%.

And the “Population Fragmented Nuclei (%)” value [2]?
Its value is 35%.

What about the “Population Healthy Nuclei (%)” value [2] of the same compound?
The value was 48% and 47%.

And the “Population Mitotic Cells (%)” value [2]?
Its value is 73% and 78%.

And the “Population Normal (%)” value [2]?
Its value is 100%.

What about the “Population Tubulin-Different-Phenotype (%)” value [2] of the same compound?
The value was 34% and 25%.

And the “Total Cell Count” value [2]?
The value was 307 and 502.

And the “Population Apoptotic (%)” value [3]?
Its value is 65% and 54%.

What about the “Population Fragmented Nuclei (%)” value [3] of the same compound?
Its value is 15%.

And the “Population Healthy Nuclei (%)” value [3]?
The value was 65% and 73%.

What about the “Population Mitotic Cells (%)” value [3] of the same compound?
Its value is 34% and 45%.

What about the “Population Normal (%)” value [3] of the same compound?
The value was 100%.

And the “Population Tubulin-Different-Phenotype (%)” value [3]?
The value was 13% and 7%.

What about the “Total Cell Count” value [3] of the same compound?
The value was 172 and 273.

And the “Population Apoptotic (%)” value [4]?
Its value is 27% and 21%.

And the “Population Fragmented Nuclei (%)” value [4]?
Its value is 48% and 56%.

And the “Population Healthy Nuclei (%)” value [4]?
Its value is 43% and 38%.

And the “Population Mitotic Cells (%)” value [4]?
The value was 72% and 78%.

And the “Population Normal (%)” value [4]?
The value was 100% and 99%.

And the “Population Tubulin-Different-Phenotype (%)” value [4]?
Its value is 38% and 31%.

What about the “Total Cell Count” value [4] of the same compound?
The value was 456 and 659.

And the “Population Apoptotic (%)” value [5]?
The value was 80% and 51%.

What about the “Population Fragmented Nuclei (%)” value [5] of the same compound?
The value was 20%.

And the “Population Healthy Nuclei (%)” value [5]?
The value was 63% and 69%.

And the “Population Mitotic Cells (%)” value [5]?
The value was 20% and 48%.

What about the “Population Normal (%)” value [5] of the same compound?
Its value is 100%.

And the “Total Cell Count” value [5]?
The value was 193 and 286.

And the “Population Apoptotic (%)” value [6]?
The value was 66% and 54%.

What about the “Population Fragmented Nuclei (%)” value [6] of the same compound?
The value was 52% and 60%.

What about the “Population Healthy Nuclei (%)” value [6] of the same compound?
Its value is 45% and 38%.

And the “Population Mitotic Cells (%)” value [6]?
The value was 45%.

What about the “Population Normal (%)” value [6] of the same compound?
Its value is 100%.

And the “Population Tubulin-Different-Phenotype (%)” value [6]?
Its value is 43% and 27%.

And the “Total Cell Count” value [6]?
Its value is 604 and 928.
